Laboratory results published in ChEMBL document CHEMBL2062418, “C3-heteroaroyl cannabinoids as photolabeling ligands for the CB2 cannabinoid receptor” (Bioorg Med Chem Lett, 2012).
pKi: −log10 of the molar value.

Tests used:
[1] = target: Cannabinoid receptor 2 (Mus musculus, UniProt P47936); assay: Displacement of [3H]CP-55,940 from mouse CB2 receptor expressed in HEK293 cells; format: cell-based
In short: (§1)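 Competition binding with [3H]CP-55,940 on rat brain membranes (CB1) or on membranes from HEK293 cells expressing mouse or human CB2. Screened first at two points in triplicate. Where that screen gave Ki below 1000 nM, Ki was taken from one 8-point experiment run in triplicate.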

[2] = target: Cannabinoid receptor 1 (Rattus norvegicus, UniProt P20272); assay: Displacement of [3H]CP-55,940 from rat brain CB1 receptor; in short: as §1
[3] = target: Cannabinoid receptor 2 (Homo sapiens, UniProt P34972); assay: Displacement of [3H]CP-55,940 from human CB2 receptor expressed in HEK293 cells; format: cell-based; in short: as §1
[4] = Selectivity ratio of Ki for rat CB1 receptor to Ki for mouse CB2 receptor
[5] = target: Cannabinoid receptor 2 (Mus musculus) (UniProt P47936); conditions: HEK293, 342 nM
Sequence of Cannabinoid receptor 2 (Mus musculus) (P47936 whole entry): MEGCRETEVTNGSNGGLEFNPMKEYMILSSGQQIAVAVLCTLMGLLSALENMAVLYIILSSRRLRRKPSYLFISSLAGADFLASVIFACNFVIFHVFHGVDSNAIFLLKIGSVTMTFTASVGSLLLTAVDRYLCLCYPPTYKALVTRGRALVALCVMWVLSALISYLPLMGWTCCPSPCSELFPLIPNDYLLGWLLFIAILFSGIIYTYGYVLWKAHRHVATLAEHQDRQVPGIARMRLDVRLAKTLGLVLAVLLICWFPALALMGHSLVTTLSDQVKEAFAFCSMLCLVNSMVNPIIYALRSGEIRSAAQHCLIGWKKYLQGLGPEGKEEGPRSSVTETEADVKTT

Sequence of Cannabinoid receptor 2 (Mus musculus, UniProt P47936) (P47936 whole entry): as above
Sequence of Cannabinoid receptor 2 (Homo sapiens, UniProt P34972) (P34972 whole entry): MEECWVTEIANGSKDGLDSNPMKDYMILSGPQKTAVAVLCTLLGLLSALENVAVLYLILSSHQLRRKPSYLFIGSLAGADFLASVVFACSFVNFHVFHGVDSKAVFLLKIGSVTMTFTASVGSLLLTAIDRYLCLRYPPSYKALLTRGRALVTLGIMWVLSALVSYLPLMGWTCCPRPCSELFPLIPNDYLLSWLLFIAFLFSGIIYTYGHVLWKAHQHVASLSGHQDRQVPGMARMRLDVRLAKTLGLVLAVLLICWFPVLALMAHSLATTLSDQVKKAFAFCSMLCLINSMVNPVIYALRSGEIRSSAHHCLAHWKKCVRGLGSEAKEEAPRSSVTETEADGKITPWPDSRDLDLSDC
Sequence of Cannabinoid receptor 1 (P20272 whole entry): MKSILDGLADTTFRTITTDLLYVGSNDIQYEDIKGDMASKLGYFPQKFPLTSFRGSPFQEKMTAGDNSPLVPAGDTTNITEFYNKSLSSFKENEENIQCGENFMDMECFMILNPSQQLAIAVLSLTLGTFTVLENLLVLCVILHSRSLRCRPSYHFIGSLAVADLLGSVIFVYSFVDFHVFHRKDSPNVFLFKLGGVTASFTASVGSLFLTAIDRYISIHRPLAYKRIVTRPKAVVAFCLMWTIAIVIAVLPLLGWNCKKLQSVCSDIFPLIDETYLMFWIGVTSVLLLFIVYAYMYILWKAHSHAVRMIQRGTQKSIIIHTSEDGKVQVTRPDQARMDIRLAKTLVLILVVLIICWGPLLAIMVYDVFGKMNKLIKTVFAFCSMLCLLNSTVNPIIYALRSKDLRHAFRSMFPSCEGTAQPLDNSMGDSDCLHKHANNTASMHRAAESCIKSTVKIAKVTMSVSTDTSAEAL

Which results are given for `CC1(C)Oc2cc(C(=O)c3ccco3)cc(O)c2[C@@H]2C[C@H](O)CC[C@H]21`?
pKi [1]: < 6.00; pKi [2]: < 6.00

With `Cn1cc(C(=O)c2cc(O)c3c(c2)OC(C)(C)[C@@H]2CC[C@@H](O)C[C@@H]32)c2ccccc21` as the compound, how does the pKi [3] read?
Its pKi is 5.52.

What about the pKi [1] of the same compound?
The pKi was 6.39.

And the pKi [2]?
The pKi was 5.49.

What does the source list for `CC1(C)Oc2cc(C(=O)c3cncs3)cc(O)c2[C@@H]2C[C@H](O)CC[C@H]21`?
pKi [1]: < 6.00; pKi [2]: < 6.00

Which results are given for `CC1(C)Oc2cc(C(=O)c3cccc(C(F)(F)F)c3)cc(O)c2[C@@H]2C[C@H](O)CC[C@H]21`?
pKi [3]: 7.43; pKi [1]: 7.34; pKi [2]: 7.21

Which results are given for `CC1(C)Oc2cc(C(=O)c3cc4ccccc4o3)cc(O)c2[C@@H]2C[C@H](O)CC[C@H]21`?
pKi [3]: 6.68; pKi [1]: 6.79; pKi [2]: 5.87

With `CC1(C)Oc2cc(C(=O)c3ccoc3)cc(O)c2[C@@H]2C[C@H](O)CC[C@H]21` as the compound, how does the pKi [1] read?
Its pKi is < 6.00.

What about the pKi [2] of the same compound?
Its pKi is < 6.00.

For `CC1(C)Oc2cc(C(=O)c3csc4ccccc34)cc(O)c2[C@@H]2C[C@H](O)CC[C@H]21`, which Ratio Ki [4] is on record?
The Ratio Ki was 37.

What about the pKi [3] of the same compound?
Its pKi is 6.90.

And the pKi [1]?
Its pKi is 7.47.

What about the pKi [2] of the same compound?
Its pKi is 5.90.

And the Bmax [5]?
Its Bmax is 67%.

With `CC1(C)Oc2cc(C(=O)c3cccnc3)cc(O)c2[C@@H]2C[C@H](O)CC[C@H]21` as the compound, how does the pKi [3] read?
Its pKi is < 6.00.

And the pKi [1]?
Its pKi is < 6.00.

And the pKi [2]?
The pKi was < 6.00.

Which results are given for `CC1(C)Oc2cc(C(=O)c3ccncc3)cc(O)c2[C@@H]2C[C@H](O)CC[C@H]21`?
pKi [3]: < 6.00; pKi [1]: < 6.00; pKi [2]: < 6.00

With `CC1(C)Oc2cc(C(=O)c3ccccc3)cc(O)c2[C@@H]2C[C@H](O)CC[C@H]21` as the compound, how does the pKi [3] read?
Its pKi is 6.23.

And the pKi [1]?
Its pKi is 6.61.

What about the pKi [2] of the same compound?
The pKi was 6.01.

Which results are given for `CC1(C)Oc2cc(C(=O)c3c[nH]c4ccccc34)cc(O)c2[C@@H]2C[C@H](O)CC[C@H]21`?
Ratio Ki [4]: 17; pKi [3]: 6.80; pKi [1]: 7.22; pKi [2]: 5.98

With `CC1(C)Oc2cc(C(=O)c3coc4ccccc34)cc(O)c2[C@@H]2C[C@H](O)CC[C@H]21` as the compound, how does the Ratio Ki [4] read?
Its Ratio Ki is 17.

What about the pKi [3] of the same compound?
The pKi was 6.93.

What about the pKi [1] of the same compound?
Its pKi is 6.77.

What about the pKi [2] of the same compound?
The pKi was 5.54.

With `CC1(C)Oc2cc(C(=O)c3cccs3)cc(O)c2[C@@H]2C[C@H](O)CC[C@H]21` as the compound, how does the pKi [1] read?
The pKi was < 6.00.

And the pKi [2]?
Its pKi is < 6.00.

With `CC1(C)Oc2cc(C(=O)c3cscn3)cc(O)c2[C@@H]2C[C@H](O)CC[C@H]21` as the compound, how does the pKi [3] read?
Its pKi is < 6.00.

What about the pKi [1] of the same compound?
The pKi was < 6.00.

What about the pKi [2] of the same compound?
The pKi was < 6.00.

With `CC1(C)Oc2cc(C(=O)c3ccccn3)cc(O)c2[C@@H]2C[C@H](O)CC[C@H]21` as the compound, how does the pKi [3] read?
Its pKi is < 6.00.

And the pKi [1]?
The pKi was < 6.00.

And the pKi [2]?
Its pKi is < 6.00.

With `CC1(C)Oc2cc(C(=O)c3cc4ccccc4s3)cc(O)c2[C@@H]2C[C@H](O)CC[C@H]21` as the compound, how does the pKi [3] read?
Its pKi is 6.95.

What about the pKi [1] of the same compound?
Its pKi is 6.82.

What about the pKi [2] of the same compound?
The pKi was 6.81.

With `CC1(C)Oc2cc(C(=O)c3ccsc3)cc(O)c2[C@@H]2C[C@H](O)CC[C@H]21` as the compound, how does the pKi [3] read?
The pKi was 5.81.

And the pKi [1]?
Its pKi is 6.28.

And the pKi [2]?
The pKi was 5.98.

Which results are given for `CC1(C)Oc2cc(C(=O)c3ccncc3F)cc(O)c2[C@@H]2C[C@H](O)CC[C@H]21`?
pKi [1]: < 6.00; pKi [2]: < 6.00

What does the source list for `CC1(C)Oc2cc(C(=O)c3cccc(F)c3)cc(O)c2[C@@H]2C[C@H](O)CC[C@H]21`?
pKi [1]: 6.43; pKi [2]: 6.34
